Results as given in PubChem BioAssay AID1325 (NMMLSC, 2008).
The campaign covered roughly 190,000 compounds. About 200 (0.11%) were called active. The sample holds actives, similar compounds and a random draw of the others, so the mix is not that of the screen.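 The calls were made as follows: active = inhibition above 80%; inactive = the rest.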

molecular target: Broad substrate specificity ATP-binding cassette transporter ABCG2 (Homo sapiens) (UniProt Q9UNQ0); assay: blockers of JC-1 export by ABCG2 – multiplex with ABCB1, IgMXP3 cells, flow cytometry, primary screen (AID 1325); conditions: JC-1 efflux, at 6.6 µM, hits give high values;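 also: 0% = DMSO and 100% = nicardipine control wells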
In short: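 test system = two drug-resistant human cell lines, ABCG2 and ABCB1 | amount = 3 million cells/mL final, two lines in 1:1 ratio | reagent = JC-1 transporter substrate | doses = one concentration, 6.6 µM final | incubation = 10 min at 25 °C | signal = flow cytometric JC-1 green MFI at 530 nm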

Broad substrate specificity ATP-binding cassette transporter ABCG2 (Homo sapiens), sequence (Q9UNQ0 whole entry, looked up): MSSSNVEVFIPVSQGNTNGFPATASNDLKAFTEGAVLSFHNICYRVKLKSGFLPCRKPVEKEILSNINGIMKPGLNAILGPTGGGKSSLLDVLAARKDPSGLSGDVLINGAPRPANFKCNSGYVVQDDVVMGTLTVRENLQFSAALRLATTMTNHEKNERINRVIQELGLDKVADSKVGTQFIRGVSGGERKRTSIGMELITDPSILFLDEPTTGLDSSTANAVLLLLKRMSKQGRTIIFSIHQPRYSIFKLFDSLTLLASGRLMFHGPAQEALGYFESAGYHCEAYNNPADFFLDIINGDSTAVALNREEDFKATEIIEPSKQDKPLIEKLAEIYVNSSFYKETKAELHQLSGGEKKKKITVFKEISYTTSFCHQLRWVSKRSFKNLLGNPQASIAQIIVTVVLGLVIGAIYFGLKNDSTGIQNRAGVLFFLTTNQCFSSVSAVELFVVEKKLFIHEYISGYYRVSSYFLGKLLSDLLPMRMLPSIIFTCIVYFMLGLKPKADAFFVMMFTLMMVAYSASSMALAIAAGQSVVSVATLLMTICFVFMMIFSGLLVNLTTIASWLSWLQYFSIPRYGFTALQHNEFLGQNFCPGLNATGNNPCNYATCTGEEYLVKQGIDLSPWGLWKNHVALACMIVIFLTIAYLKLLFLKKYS

SMILES	inhibition
CCO/N=C(/C)c1c(O)cc(-c2ccccc2)n(-c2ccccc2)c1=O	32.1% (inactive)
COc1ccc(C(=O)Nc2ccc(-n3nncc3C(C)(C)C)cc2)cc1	1.71% (inactive)
CCc1ccc(Oc2nc([N+](=O)[O-])nn2C)cc1	1.08% (inactive)
CC(CO)NCC12CC3CC(CC(C3)C1)C2 (centres undefined)	-2.66% (inactive)
COc1ccc(CC(=O)NCc2nnc(SCC(=O)Nc3nccs3)n2C)cc1	0.7% (inactive)
Cc1ccc(NC(=O)NC(=O)CSc2nnc(-c3ccc(OC(F)F)cc3)n2N)c(C)c1	4.7% (inactive)
O=C(NNC(=S)Nc1ccc(Br)cc1Cl)c1ccco1	-9.07% (inactive)
Cn1nc(C(F)(F)F)c2cc(C(=O)N3CCOCC3)sc21	0.03% (inactive)
COc1ccc(-c2cn(-c3ccc(OC)cc3)c(=S)[nH]2)cc1	6.92% (inactive)
S=c1[nH]nc(NCCc2ccccc2)s1	0.35% (inactive)
Cc1c(Cc2ccccc2)c(=O)oc2cc(OCC(N)=O)ccc12	0.67% (inactive)
CCC1CCCCN1C(=S)Nc1ccc(SC(F)F)cc1 (centres undefined)	0% (inactive)
CCc1nnc(NC(=O)c2cccc(S(=O)(=O)N(C)c3ccc(OC)cc3)c2)s1	3.19% (inactive)
O=C(/C=C/c1cccc([N+](=O)[O-])c1)NCCSCc1ccco1	51.1% (inactive)
COc1cccc2cc(/C(C)=N/NC(=O)c3ccco3)oc12	6.63% (inactive)
CC(C)NC(=S)NN=C1CCCCCCCCCCC1	5.8% (inactive)
CCC(CC)c1nnc(NC(=O)c2nn(C)c(=O)c3ccccc23)s1	6.7% (inactive)
COc1cc(NC(=O)c2cccnc2SC)cc(OC)c1	11.7% (inactive)
O=C(CC(=O)N/N=C\c1ccc(F)cc1)NCCc1ccccc1	1.18% (inactive)
CC(=O)N1CCc2cc(Br)cc(S(=O)(=O)CCC(=O)Nc3c(C)n(C)n(-c4ccccc4)c3=O)c21	-0.95% (inactive)
CCCCc1ccc(S(N)(=O)=O)cc1	3.23% (inactive)
COc1ccccc1NC(=O)c1c(Br)cnn1C	9.25% (inactive)
Cc1ccc2c(c1)C(O)(CC(=O)c1cccc(-n3cccc3)c1)C(=O)N2 (centres undefined)	16.3% (inactive)
Cc1ccc(S(=O)(=O)NCCc2nnc3ccc(SCc4cccnc4)nn23)cc1	0.68% (inactive)

SMILES	inhibition
COc1ccc(C2(CNC(=O)Cc3ccc(OC)c(OC)c3)CCCC2)cc1	2.77% (inactive)
O=C(COC(=O)c1ccccc1)Nc1cccc(S(=O)(=O)N2CCOCC2)c1	8.84% (inactive)
COc1ccc(CN2CCCC(C(=O)c3ccc(Cl)cc3)C2)cc1Cn1cncn1 (centres undefined)	2.66% (inactive)
CCN(C(=O)Cc1nc(N)n[nH]1)C1(C(=O)Nc2ccccc2)CCCCC1	2.7% (inactive)
CCc1nnc(NC(=O)Cc2cccs2)s1	-0.23% (inactive)
CCC1=NN(C(=O)Cc2ccc([N+](=O)[O-])cc2)C(O)(c2ccc(Br)cc2)C1 (centres undefined)	5.42% (inactive)
COc1cccc(C2CC(c3ccccc3)=NN2S(=O)(=O)c2ccccc2)c1OC (centres undefined)	5.72% (inactive)
CN(C)c1ccc(C=C2C(=O)OC3(CCCC3)OC2=O)cc1	0.11% (inactive)
COC(=O)Cc1csc(/N=C/c2c(O)n(-c3cccc(C(F)(F)F)c3)c(=O)c3ccccc23)n1	-1.85% (inactive)
Cc1c(Br)c([N+](=O)[O-])nn1CC(=O)N1CCN(Cc2ccccc2)CC1	2.55% (inactive)
CC(=O)NC1C(Oc2ccc(C=O)cc2)OC(COC(C)=O)C(OC(C)=O)C1OC(C)=O (centres undefined)	0.63% (inactive)
CC(=O)Nc1sc2c(c1C(c1cccc(F)c1)N1CCN(CCO)CC1)CCCC2 (centres undefined)	-0.02% (inactive)
Cc1cc(C)c2[nH]c(=O)c(CN(Cc3ccccc3)C(=S)NCCCN(C)C)cc2c1	54.5% (inactive)
C/C(=N\Nc1ncc(Cl)cc1Cl)c1ccc(S(=O)(=O)NCc2ccco2)cc1	81.6% (active)
Cc1ccc(OCc2nnc(SC3CCc4ccccc4C3=O)n2C)cc1 (centres undefined)	1.34% (inactive)
O=C(CSc1ccc(-c2ccco2)nn1)NCc1ccc2c(c1)OCO2	0.73% (inactive)
Cc1ncc([N+](=O)[O-])n1CCOC(=O)c1ccc(Br)cc1	9.29% (inactive)
O=C(COc1ccc(S(=O)(=O)N2CCCCC2)cc1)NCc1ccccn1	1.47% (inactive)
O=C(Oc1cccc(N2C(=O)C3C4c5ccccc5C(c5ccccc54)C3C2=O)c1)c1ccco1 (centres undefined)	0.99% (inactive)
Clc1ccc(-c2ncc3ccccn23)c(Cl)c1	-0.33% (inactive)
Cc1[nH]c2ccccc2c1/C=N/NC(=O)CNC(=O)c1ccc2c(c1)OCO2	0.16% (inactive)
O=c1c(-c2ccccc2)coc2cc(O)ccc12	2.5% (inactive)
CCOc1cc(/C=N/NC(=O)c2ccc(CSc3nncn3C)cc2)ccc1OCC(=O)N1CCOCC1	-0.51% (inactive)
Cc1ccc2c(CC(=O)NCc3cccs3)coc2c1	9.43% (inactive)

SMILES	inhibition
CN(Cc1ccccc1)C(=O)CCc1ccccc1	1.98% (inactive)
N#CC1(C#N)C(C(=O)C23CC4CC(CC(C4)C2)C3)C12CCOCC2 (centres undefined)	-1.02% (inactive)
CCOC(=O)c1sc(/N=C/C2=C(O)CC(C)(C)CC2=O)c(C(=O)OCC)c1C	3.82% (inactive)
Cc1c(Cl)cccc1NC(=S)N(Cc1ccccc1)Cc1cccnc1	3.04% (inactive)
CCOc1ccc(NC(=O)c2cc(C)nc3ccccc23)cc1	4.37% (inactive)
CC(C)N(C)C(=O)CCc1nnc(CCc2c[nH]c3ccccc23)o1	5.03% (inactive)
CN(C)c1nnnn1-c1ccc(Cl)cc1	1.39% (inactive)
C/C(=C/C(=O)N1CCN(C)CC1)C(=O)O	4.35% (inactive)
COc1ccc(C)cc1NC(=S)Nc1ccccc1SC	0.21% (inactive)
O=C(Cn1cc(C(F)(F)F)ccc1=O)N/N=C/c1ccc(Cl)cc1Cl	-1.56% (inactive)
O=C(NCCCN1CCOCC1)c1ccc([N+](=O)[O-])cc1[N+](=O)[O-]	1.56% (inactive)
CCN=c1sc(C(=O)Nc2ccccc2)c(C)n1CC	3.73% (inactive)
C=CCNC(=O)/C=C/c1ccc(C(C)C)cc1	3.56% (inactive)
Brc1ccc(-c2csc(N/N=C/c3cccnc3)n2)cc1	-0.01% (inactive)
Cc1ccc(NC(=O)C(=O)NCc2ccc(/C=N/NC(=O)c3c(C)nc4cc(C)ccn34)o2)cc1	24.5% (inactive)
COc1ccc(C)cc1NC(=O)Nc1ccccc1SC	13.2% (inactive)
O=C(NNC1=NCCC1)c1cccc(S(=O)(=O)N2CCCCC2)c1	-6.82% (inactive)
Cc1ccc(N2C(=O)SC(N(CC(=O)O)c3ccc(C)cc3)C2=O)cc1 (centres undefined)	1.16% (inactive)
CCN(CC)c1ccc([N+](=O)[O-])cc1C(=O)O	3.47% (inactive)
O=C(Nc1ccc(Br)c2cccnc12)c1ccc(Cn2cc([N+](=O)[O-])cn2)o1	1.01% (inactive)
C=CCn1c(-c2sc(-c3ccccc3)nc2C)n[nH]c1=S	1.76% (inactive)
CN(/C(=N/S(=O)(=O)c1cccs1)c1ccccc1)c1ccc(O)cc1	0.46% (inactive)
COc1cc(N2C(=O)c3ccccc3C2=O)c(Cl)cc1C(=O)OCC(=O)N1CCOCC1	2.21% (inactive)
CC(CNc1ccc([N+](=O)[O-])c2cccnc12)Nc1c([N+](=O)[O-])cc(C(F)(F)F)cc1[N+](=O)[O-] (centres undefined)	23.1% (inactive)

SMILES	inhibition
Cc1c(C(=O)NCCCc2ccccc2)cccc1[N+](=O)[O-]	5.18% (inactive)
CN1C(=O)/C(=C/C=C2\SCCN2C)OC1=S	-0.91% (inactive)
COc1ccc(Cl)cc1NC(=O)CNc1ccccc1F	28.9% (inactive)
CC(=O)c1ccc(NC(=O)Nc2ccc([N+](=O)[O-])cc2C)cc1	28.4% (inactive)
CC(C)(C)C(=O)CN1C2=NCCN2c2ccccc21	2.76% (inactive)
COCCNC(=O)CCCn1c(=O)c2ccccc2n(Cc2cccc([N+](=O)[O-])c2)c1=O	3.38% (inactive)
CCN(C(=O)COC(=O)/C=C/c1nc2ccccc2s1)C1CCS(=O)(=O)C1 (centres undefined)	1.28% (inactive)
Cc1c(Cl)cnc(NC(=O)COC(=O)c2ccc(S(=O)(=O)NCc3ccco3)cc2)c1Cl	-0.23% (inactive)
CCOC(=O)C1=C(CC)OC(N)=C(C#N)C1c1ccc(F)cc1F (centres undefined)	-0.41% (inactive)
C#CCOCCOCCOCCNc1nc(N2CCN(C(=O)[C@H](Cc3ccc(O)cc3)n3cc(C(N)CC(C)C)nn3)CC2)nc(N2CCN(C(=O)[C@H](CCC(=O)O)n3cc(C(N)[C@H](C)CC)nn3)CC2)n1 (some centres undefined)	-1.91% (inactive)
Cc1cc(C)n(CC(O)CN(c2ccccc2)S(=O)(=O)c2ccc3ccccc3c2)n1 (centres undefined)	16.1% (inactive)
O=C(Cc1csc(Nc2nc(=S)[nH]c3ccccc23)n1)NCCCN1CCN(c2cccc(Cl)c2)CC1	3.5% (inactive)
COc1cccc(OC)c1C(=O)Nc1ccc(Cc2ccncc2)cc1	1.46% (inactive)
COc1ccc(-c2[nH]ncc2CN(Cc2nccn2C)C(C)C)cc1F	3.43% (inactive)
Cc1nc2cc(NCc3cccs3)ccc2n1C	0.91% (inactive)
CN(C)c1ccc(/C=N/Nc2cc(N3CCOCC3)nc(N3CCOCC3)n2)cc1	5.63% (inactive)
COc1ccccc1CN(C)c1nnnn1-c1ccccc1	-0.06% (inactive)
COc1ccc(N2C(=O)/C(=C\c3ccco3)N=C2SCC(N)=O)cc1Cl	0.72% (inactive)
COc1cccc(/C(C)=N/Nc2ncc(Cl)cc2Cl)c1	16.5% (inactive)
CCOc1ccc(CN2CCN(Cc3ccon3)CC2CCO)cc1 (centres undefined)	-2.99% (inactive)
CCN1CCN(C(=O)CN(C)S(=O)(=O)c2ccc3ccccc3c2)CC1	0.1% (inactive)
CCOc1ccc(-n2cnnn2)cc1S(=O)(=O)N1CCC(C)CC1C (centres undefined)	0.53% (inactive)
